# Measurements reported in ChEMBL document CHEMBL1150361, “Inhibitors of tubulin polymerization: synthesis and biological evaluation of hybrids of vindoline, anhydrovinblastine and vinorelbine with thiocolchicine, podophyllotoxin and baccatin III” (2008).
# Activity calls are given as the source filed them. The calls are words filed in the database; no cut-off is given here.
# Experiments:
# Tubulin (Sus scrofa) = Tubulin (Sus scrofa) (UniProt P02554+P02550); experiment: Inhibition of pig brain tubulin polymerization at 10 uM
# Summary of the method: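 Tubulin purified from porcine brain by three warm-cold cycles plus anion-exchange to remove MAPs. Tubulin at 2.7 mg/ml was preincubated with drug (final 10 µM, 0.2% DMSO) in GTP-free K-Pipes pH 6.9 buffer with 10% glycerol, 15 min at 37 °C. Then 1 mM GTP was added and the mix held 30 min at 37 °C. Polymer and soluble fractions were separated at 30,000g and run on SDS-PAGE with Coomassie staining; densitometry; unpaired t-test.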
# A549 [1] = experiment: Cytotoxicity against human A549 cells after 24 hrs by MTS assay; type: functional, cell-based
# Summary of the method: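 A549 cells seeded at 10³ cells/well, allowed to attach 24 h, then exposed to drug prepared in medium at 1, 10 or 100 µM for 24 h. MTS/PES reagent added, 1 h at 37 °C, absorbance read at 490 nm. Quintuplicate wells; viability expressed as percentage of control.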
# A549 [2] = experiment: Cell cycle arrest in human A549 cells assessed as accumulation at G2/M phase at 10 uM at 24 hrs; type: functional
# Summary of the method: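 A549 human lung carcinoma cells were grown in E-MEM with 10% FBS, 2 mM L-glutamine, penicillin and non-essential amino acids at 37 °C, 5% CO2. Cells were seeded at 10⁵–2·10⁵ per well, attached 24 h, then drug-treated (DMSO vehicle control) for 24 h at 37 °C. They were harvested by trypsin, stained for DNA with the CycleTEST PLUS kit, and analysed by flow cytometry for G2/M fraction.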
# A549 [3] = experiment: Cytotoxicity against human A549 cells at 10 uM after 24 hrs […]; type: functional, cell-based
# Sequence of Tubulin (Sus scrofa) (P02550 whole entry, looked up): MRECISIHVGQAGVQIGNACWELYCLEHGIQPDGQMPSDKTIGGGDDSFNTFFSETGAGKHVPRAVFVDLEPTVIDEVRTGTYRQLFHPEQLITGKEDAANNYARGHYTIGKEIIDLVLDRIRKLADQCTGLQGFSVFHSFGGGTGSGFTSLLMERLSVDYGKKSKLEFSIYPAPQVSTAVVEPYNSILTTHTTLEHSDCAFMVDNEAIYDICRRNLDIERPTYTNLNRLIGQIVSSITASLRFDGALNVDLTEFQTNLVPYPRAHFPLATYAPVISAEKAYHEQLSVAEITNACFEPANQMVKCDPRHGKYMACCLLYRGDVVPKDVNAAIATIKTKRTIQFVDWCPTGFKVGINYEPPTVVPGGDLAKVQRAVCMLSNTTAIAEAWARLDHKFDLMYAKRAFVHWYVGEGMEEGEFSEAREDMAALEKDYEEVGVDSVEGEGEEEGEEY
# Sequence of Tubulin (Sus scrofa) (P02554 whole entry, looked up): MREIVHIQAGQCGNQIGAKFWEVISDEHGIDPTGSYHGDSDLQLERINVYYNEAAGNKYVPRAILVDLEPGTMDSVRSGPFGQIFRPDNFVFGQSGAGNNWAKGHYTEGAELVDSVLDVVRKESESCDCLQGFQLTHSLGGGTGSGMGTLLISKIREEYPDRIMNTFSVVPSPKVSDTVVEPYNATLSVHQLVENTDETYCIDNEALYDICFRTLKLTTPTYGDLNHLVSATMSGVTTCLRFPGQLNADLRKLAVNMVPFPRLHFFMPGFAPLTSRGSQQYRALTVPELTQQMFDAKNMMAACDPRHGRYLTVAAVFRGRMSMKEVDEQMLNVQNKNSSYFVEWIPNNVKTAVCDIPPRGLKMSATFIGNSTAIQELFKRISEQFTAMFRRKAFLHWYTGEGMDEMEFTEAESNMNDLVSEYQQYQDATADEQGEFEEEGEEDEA
Compound,Activity (Tubulin (Sus scrofa)),Activity (A549 [1]),Activity (A549 [2]),Activity (A549 [3])
CC[C@]12C=CCN3CC[C@@]4(c5ccc(OC)cc5N(C)[C@H]4[C@@](O)(C(=O)OC)[C@@H]1OC(=O)CCCCCCCCC(=O)OC1C[C@@]4(O)[C@@H](OC(=O)c5ccccc5)[C@@H]5[C@]6(OC(C)=O)CO[C@@H]6C[C@H](O[Si](CC)(CC)CC)[C@@]5(C)C(=O)[C@H](OC(C)=O)C(=C1C)C4(C)C)[C@@H]32 (some centres not stated),Active,Active,,
CC[C@]12C=CCN3CC[C@@]4(c5ccc(OC)cc5N(C)[C@H]4[C@@](O)(C(=O)OC)[C@@H]1OC(=O)CCC(=O)N[C@H]1CCc4cc(OC)c(OC)c(OC)c4-c4ccc(SC)c(=O)cc41)[C@@H]32,Active,Active,74%,
CCC1=C[C@H]2CN(C1)Cc1c([nH]c3ccccc13)[C@@](C(=O)OC)(c1cc3c(cc1OC)N(C)[C@H]1[C@@](O)(C(=O)OC)[C@H](OC(=O)CCC(=O)N[C@H]4CCc5cc(OC)c(OC)c(OC)c5-c5ccc(SC)c(=O)cc54)[C@]4(CC)C=CCN5CC[C@]31[C@@H]54)C2,,Active,,
CC[C@]12C=CCN3CC[C@@]4(c5ccc(OC)cc5N(C)[C@H]4[C@@](O)(C(=O)OC)[C@@H]1OC(=O)CCC(=O)O[C@H]1c4cc5c(cc4[C@@H](c4cc(OC)c(OC)c(OC)c4)[C@H]4C(=O)OC[C@@H]41)OCO5)[C@@H]32,,Active,,
CCC1=C[C@H]2CN(C1)Cc1c([nH]c3ccccc13)[C@@](C(=O)OC)(c1cc3c(cc1OC)N(C)[C@H]1[C@@](O)(C(=O)OC)[C@H](OC(=O)CCC(=O)O[C@H]4c5cc6c(cc5[C@@H](c5cc(OC)c(OC)c(OC)c5)[C@H]5C(=O)OC[C@@H]54)OCO6)[C@]4(CC)C=CCN5CC[C@]31[C@@H]54)C2,,Active,,Active
CC[C@]12C=CCN3CC[C@@]4(c5ccc(OC)cc5N(C)[C@H]4[C@@](O)(C(=O)OC)[C@@H]1OC(=O)CCC(=O)OC1C[C@@]4(O)[C@@H](OC(=O)c5ccccc5)[C@@H]5[C@]6(OC(C)=O)CO[C@@H]6C[C@H](O[Si](CC)(CC)CC)[C@@]5(C)C(=O)[C@H](OC(C)=O)C(=C1C)C4(C)C)[C@@H]32 (some centres not stated),,Active,,
CC[C@]12C=CCN3CC[C@@]4(c5ccc(OC)cc5N(C)[C@H]4[C@@](O)(C(=O)OC)[C@@H]1OC(=O)CCCCCCCCC(=O)O[C@H]1c4cc5c(cc4[C@@H](c4cc(OC)c(OC)c(OC)c4)[C@H]4C(=O)OC[C@@H]41)OCO5)[C@@H]32,,Active,,
CC[C@]12C=CCN3CC[C@@]4(c5ccc(OC)cc5N(C)[C@H]4[C@@](O)(C(=O)OC)[C@@H]1OC(=O)CCCCCCCCC(=O)N[C@H]1CCc4cc(OC)c(OC)c(OC)c4-c4ccc(SC)c(=O)cc41)[C@@H]32,,Active,,
